Assay results: ChEMBL document CHEMBL1121957, “Imidodisulfamides. 2. Substituted 1,2,3,4-tetrahydroisoquinolinylsulfonic imides as antagonists of slow-reacting substance of anaphylaxis” (1982)

species on record: Cavia porcellus; test: Percent inhibition of SRS-A induced contraction minus percent inhibition of 25 mM KCl induced contractions at a conc of 50(uM); type: functional
Procedure, shortened: (§1)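 Ileum segments (proximal to Peyer's patch) from male Hartley guinea pigs (400–600 g) were held in modified Tyrode's at 37.5 °C under 95% O2-5% CO2, with isometric recording. Partially purified guinea pig SRS-A or 25 mM KCl was dosed for 60–80% maximal contraction, then reapplied after 15 min compound exposure with five bath changes. Value is percent inhibition versus vehicle controls (3 vs 3 tissues), SRS-A minus KCl.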

Structure (SMILES)	Inhibition [%]
O=S(=O)(NS(=O)(=O)N1CCc2cc(Cl)ccc2C1)N1CCc2cc(Cl)ccc2C1	1
O=S(=O)(NS(=O)(=O)N1CCc2ccccc2CC1)N1CCc2ccccc2CC1	14
O=S(=O)(NC1Cc2ccccc2C1)NS(=O)(=O)NC1Cc2ccccc2C1	11
O=S(=O)(NC1CCCC[C@@H]1c1ccccc1)NS(=O)(=O)NC1CCCC[C@H]1c1ccccc1 (some centres undefined)	41
O=S(=O)(NS(=O)(=O)N1CCc2ccccc21)N1CCc2ccccc21	-13

species on record: Cavia porcellus; test: Percent inhibition of SRS-A induced contraction minus percent inhibition of 25 mM KCl induced contractions at a conc of 50(uM); Not statistically significant; type: functional; procedure, shortened: as §1

Structure (SMILES)	Inhibition [%]
O=S(=O)(NS(=O)(=O)N1CCc2ccccc2C1)N1CCc2ccccc2C1	10

species on record: Cavia porcellus; test: Percent inhibition of SRS-A induced contraction minus percent inhibition of 25 mM KCl induced contractions at a conc of 5(uM); Not statistically significant; type: functional; procedure, shortened: as §1

Structure (SMILES)	Inhibition [%]
O=S(=O)(NS(=O)(=O)N1CCc2c(Cl)cccc2C1)N1CCc2c(Cl)cccc2C1	8
O=S(=O)(NS(=O)(=O)N1CCc2cc(Cl)c(Cl)c(Cl)c2C1)N1CCc2cc(Cl)c(Cl)c(Cl)c2C1	11
CC(=O)c1ccc2c(c1)CN(S(=O)(=O)NS(=O)(=O)N1CCc3ccc(C(C)=O)cc3C1)CC2	4
O=S(=O)(NS(=O)(=O)N1CCc2cccc(Cl)c2C1)N1CCc2cccc(Cl)c2C1	16
O=S(=O)(NS(=O)(=O)N1CCc2c(Br)cc(Br)c(Br)c2C1)N1CCc2c(Br)cc(Br)c(Br)c2C1	7

species on record: Cavia porcellus; test: Percent inhibition of SRS-A induced contraction minus percent inhibition of 25 mM KCl induced contractions at a conc of 5(uM); type: functional; procedure, shortened: as §1

Structure (SMILES)	Inhibition [%]
CSc1ccc2c(c1Cl)CN(S(=O)(=O)NS(=O)(=O)N1CCc3ccc(SC)c(Cl)c3C1)CC2	25
O=S(=O)(NS(=O)(=O)N1CCc2c(Cl)c(Cl)c(Cl)c(Cl)c2C1)N1CCc2c(Cl)c(Cl)c(Cl)c(Cl)c2C1	14
O=S(=O)(NS(=O)(=O)N1CCc2c(Br)cccc2C1)N1CCc2c(Br)cccc2C1	29
O=S(=O)(NS(=O)(=O)N1CCc2c(Br)ccc(Br)c2C1)N1CCc2c(Br)ccc(Br)c2C1	50
COc1ccc(OC)c2c1CCN(S(=O)(=O)NS(=O)(=O)N1CCc3c(OC)ccc(OC)c3C1)C2	12
O=S(=O)(NS(=O)(=O)N1CCc2cc(Cl)ccc2C1)N1CCc2cc(Cl)ccc2C1	1
O=S(=O)(NS(=O)(=O)N1CCc2ccc(C(F)(F)F)c(C(F)(F)F)c2C1)N1CCc2ccc(C(F)(F)F)c(C(F)(F)F)c2C1	27
O=S(=O)(NC1CC1c1ccc(Cl)c(Cl)c1)NS(=O)(=O)NC1CC1c1ccc(Cl)c(Cl)c1 (centres undefined)	42
CC1c2c(ccc(Cl)c2Cl)CCN1S(=O)(=O)NS(=O)(=O)N1CCc2ccc(Cl)c(Cl)c2C1C (centres undefined)	48
O=S(=O)(NS(=O)(=O)N1CCc2ccc([S+]([O-])C(Cl)(Cl)Cl)cc2C1)N1CCc2ccc([S+]([O-])C(Cl)(Cl)Cl)cc2C1 (centres undefined)	28
O=S(=O)(NC1CC1c1ccccc1)NS(=O)(=O)NC1CC1c1ccccc1 (centres undefined)	17
O=S(=O)(NS(=O)(=O)N1CCc2ccc(Br)cc2C1)N1CCc2ccc(Br)cc2C1	26
O=S(=O)(NS(=O)(=O)N1CCc2ccc(Cl)c(Cl)c2C1c1ccccc1)N1CCc2ccc(Cl)c(Cl)c2C1c1ccccc1 (centres undefined)	20
O=S(=O)(NS(=O)(=O)N1CCc2ccc(Cl)c(Cl)c2C1Cc1ccccc1)N1CCc2ccc(Cl)c(Cl)c2C1Cc1ccccc1 (centres undefined)	8
CCCCCCC1c2c(ccc(Cl)c2Cl)CCN1S(=O)(=O)NS(=O)(=O)N1CCc2ccc(Cl)c(Cl)c2C1CCCCCC (centres undefined)	-5
O=S(=O)(NS(=O)(=O)N1CCc2c(cccc2-c2ccccc2)C1)N1CCc2c(cccc2-c2ccccc2)C1	13
O=S(=O)(NS(=O)(=O)N1CCc2ccc(Cl)c(Cl)c2C1C1CCCC1)N1CCc2ccc(Cl)c(Cl)c2C1C1CCCC1 (centres undefined)	4
O=S(=O)(NS(=O)(=O)N1CCc2ccc(Cl)c(SC(F)(F)C(F)F)c2C1)N1CCc2ccc(Cl)c(SC(F)(F)C(F)F)c2C1	22
Cc1ccc2c(c1Cl)CN(S(=O)(=O)NS(=O)(=O)N1CCc3ccc(C)c(Cl)c3C1)CC2	34
O=S(=O)(NS(=O)(=O)N1CCc2cc(Cl)c(Cl)cc2C1)N1CCc2cc(Cl)c(Cl)cc2C1	40
O=S(=O)(NS(=O)(=O)N1CCc2ccc(Cl)c(Cl)c2C1)N1CCc2ccc(Cl)c(Cl)c2C1	42
O=S(=O)(NS(=O)(=O)N1CCc2cc(Cl)ccc21)N1CCc2cc(Cl)ccc21	13
O=S(=O)(NS(=O)(=O)N1CCc2ccc(Cl)c(Cl)c2C1C1CC1)N1CCc2ccc(Cl)c(Cl)c2C1C1CC1 (centres undefined)	47
CC1Cc2ccc(Cl)c(Cl)c2CN1S(=O)(=O)NS(=O)(=O)N1Cc2c(ccc(Cl)c2Cl)CC1C (centres undefined)	18
COc1ccc2c(c1Cl)CN(S(=O)(=O)NS(=O)(=O)N1CCc3ccc(OC)c(Cl)c3C1)CC2	20
O=S(=O)(NS(=O)(=O)N1CCc2ccc(Cl)cc2C1)N1CCc2ccc(Cl)cc2C1	18

species on record: Cavia porcellus; test: Percent inhibition of SRS-A induced contraction minus percent inhibition of 25 mM KCl induced contractions at a conc of 5(uM); Percent enhancement of tissue contraction compared to control; type: functional; procedure, shortened: as §1

Structure (SMILES)	Inhibition [%]
COc1ccc2c(c1OC)CN(S(=O)(=O)NS(=O)(=O)N1CCc3ccc(OC)c(OC)c3C1)CC2	5
COc1ccc2c(c1)CN(S(=O)(=O)NS(=O)(=O)N1CCc3ccc(OC)cc3C1)CC2	6
